In BindingDB's records for doi:10.1021/jm9708588 (National University of Singapore, 1998) one finds Ki data, which are given here for 24 compounds.

Muscarinic acetylcholine receptor M3, sequence (P08483 whole entry): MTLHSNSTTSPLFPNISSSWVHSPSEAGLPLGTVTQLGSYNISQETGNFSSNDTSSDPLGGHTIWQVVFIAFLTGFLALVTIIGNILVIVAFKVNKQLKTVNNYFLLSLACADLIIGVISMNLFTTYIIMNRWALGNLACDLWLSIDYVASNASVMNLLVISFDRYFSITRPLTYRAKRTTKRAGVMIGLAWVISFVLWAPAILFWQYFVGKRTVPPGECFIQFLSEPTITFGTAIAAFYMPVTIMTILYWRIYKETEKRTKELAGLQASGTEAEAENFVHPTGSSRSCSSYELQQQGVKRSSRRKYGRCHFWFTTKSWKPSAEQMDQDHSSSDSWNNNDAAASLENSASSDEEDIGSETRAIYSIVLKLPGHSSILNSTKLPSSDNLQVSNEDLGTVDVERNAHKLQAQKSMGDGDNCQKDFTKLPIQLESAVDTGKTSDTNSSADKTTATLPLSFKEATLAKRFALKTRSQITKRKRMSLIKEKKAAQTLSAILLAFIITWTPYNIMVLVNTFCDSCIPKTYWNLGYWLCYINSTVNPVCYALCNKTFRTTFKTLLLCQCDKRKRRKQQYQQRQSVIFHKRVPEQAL

One experiment concerns the target T1, Muscarinic acetylcholine receptor M1 (Rattus norvegicus, UniProt P08482).
T1 sequence (P08482 whole entry): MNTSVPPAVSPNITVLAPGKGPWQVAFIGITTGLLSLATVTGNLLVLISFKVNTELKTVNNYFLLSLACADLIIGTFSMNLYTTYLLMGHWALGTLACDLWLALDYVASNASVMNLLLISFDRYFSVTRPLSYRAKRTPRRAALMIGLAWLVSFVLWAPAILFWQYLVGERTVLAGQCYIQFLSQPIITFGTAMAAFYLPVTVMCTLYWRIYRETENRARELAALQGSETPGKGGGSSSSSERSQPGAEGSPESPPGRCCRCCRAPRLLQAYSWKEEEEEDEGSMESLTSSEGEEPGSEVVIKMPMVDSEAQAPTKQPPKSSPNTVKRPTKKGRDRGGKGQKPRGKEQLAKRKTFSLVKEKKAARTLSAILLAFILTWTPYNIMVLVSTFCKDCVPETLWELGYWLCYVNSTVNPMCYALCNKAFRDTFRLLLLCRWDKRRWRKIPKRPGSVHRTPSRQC
Description: Binding affinity to Muscarinic acetylcholine receptor M1 by measuring its ability to displace [3H]pirenzepine from rat cerebral cortex.
The compound `C#CC(C)ON=C1CCN(C)CC1` (stereo unspecified) showed a Ki of 5.01 µM. On the same count and under the same terms, then `CN1CCC(=NO)CC1`, with 501 µM; and `C#CCCON=C1CC2CCC(C1)N2C`, with 1.58 µM. Same read-out and setting: for `C#CCON=C1CCN(C)CC1` the value was 50.1 µM; for `C#CC(C)ON=C1CC2CCC(C1)N2C` (stereo unspecified), 9.99 µM. The compound `O=C1CCCN1CC#CCN1CCCC1` [1-[4-(2-oxo-pyrrolidin-1-yl)-but-2-ynyl]-pyrrolidinium] displayed a Ki of 0.63 µM.

Compound `CCC#CCON=C1CCN(C)CC1` registered a Ki of 3.98 µM. Still for that read-out and setting: for `CC#CCON=C1CC2CCC(C1)N2C` the value was 0.501 µM; for `C#CCON=C1CC2CCC(C1)N2C`, 1.25 µM. As for `C#CC(CC)ON=C1CCN(C)CC1` (stereo unspecified), the affinity corresponds to a Ki of 6.3 µM. In turn, `CC#CCCON=C1CC2CCC(C1)N2C` displayed a Ki of 0.794 µM.

Consider `C#CCC(C)ON=C1CC2CCC(C1)N2C` (stereo unspecified), for which the Ki came out at 0.1 µM.

Compound `C#CCCCON=C1CC2CCC(C1)N2C` had a Ki of 0.63 µM. As to `CON=C1CCN(C)CC1`, the inhibitory constant (Ki) amounted to 50.1 µM.

For the compound `CCC#CCON=C1CC2CCC(C1)N2C`, the Ki stood at 5.01 µM. Against the preceding compound, the Ki is about 10-fold lower. `CC#CCON=C1CCN(C)CC1` displayed a Ki of 3.98 µM. `C#CC(CC)ON=C1CC2CCC(C1)N2C` (stereo unspecified) returned a Ki of 0.316 µM.

Turning to `CC#CCCON=C1CCN(C)CC1`, the Ki was 1.99 µM. `C#CCCON=C1CCN(C)CC1` had a Ki of 1.58 µM.

Regarding `C#CCC(C)ON=C1CCN(C)CC1` (stereo unspecified), the Ki was 3.16 µM.

The compound `C#CCCCON=C1CCN(C)CC1` had a Ki of 7.94 µM. This Ki is about 2.5-fold higher than that of the compound before. As to `CN1C2CCC1CC(=NO)C2`, the affinity corresponds to a Ki of 501 µM. On the same count and under the same terms, then `C[N+](C)(C)CC#CCOC(=O)Nc1cccc(Cl)c1` [McN-A-343], with 5.01 µM. Compound `CON=C1CC2CCC(C1)N2C` yielded an inhibition constant Ki of 999 µM.

Another experiment has as its target Muscarinic acetylcholine receptor M3 (Rattus norvegicus, UniProt P08483). Description: Binding affinity to Muscarinic acetylcholine receptor M3 by measuring its ability to displace [3H]N-methylscopolamine binding in rat submandibulary gland. The method in brief: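 Rat submandibulary gland membranes prepared in Na+/Mg2+ HEPES buffer pH 7.4. Nonspecific binding defined with 1 μM (±)-QNB. Pellet obtained by centrifugation and counted by scintillation. Triplicate determinations. Ki derived from IC50 by Cheng–Prusoff.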
`C[N+](C)(C)CC#CCOC(=O)Nc1cccc(Cl)c1` [McN-A-343] gave a Ki of 2.51 µM. That is a single-digit micromolar value.

Biological target in a further experiment: not listed separately
Kind of experiment: The compound was evaluated for its ability to inhibit [3H]NMS binding to Muscarinic acetylcholine receptor in heart.
Compound `CCC#CCON=C1CC2CCC(C1)N2C` gave a Ki of 63.1 µM.
